One block for each molecule: values may come before it.
Assays:
ALAS/AONS = test: continuous coupled spectrophotometric assay; type: biochemical, Mus musculus; Escherichia coli; details: read-out: KmSCoA; ALAS site; co-substrate glycine; 30 °C
Outline: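 ALAS/AONS chimera was expressed in E. coli DH5α and purified by 20–40% ammonium sulfate fractionation, Ultrogel ACA-44 gel filtration and Q-Sepharose (100–150 mM KCl gradient). Its concentration was taken on a 96 kD subunit basis. ALAS-site activity was read continuously by spectrophotometry at 30 °C, varying one substrate with the other held constant. Km came from Michaelis-Menten nonlinear regression.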

[1] = biological target: T1, ALAS/ALAS (single chain dimeric ALAS) (Mus musculus, UniProt P08680); test: dissociation constant for ALA binding
T1 sequence (P08680 50-587): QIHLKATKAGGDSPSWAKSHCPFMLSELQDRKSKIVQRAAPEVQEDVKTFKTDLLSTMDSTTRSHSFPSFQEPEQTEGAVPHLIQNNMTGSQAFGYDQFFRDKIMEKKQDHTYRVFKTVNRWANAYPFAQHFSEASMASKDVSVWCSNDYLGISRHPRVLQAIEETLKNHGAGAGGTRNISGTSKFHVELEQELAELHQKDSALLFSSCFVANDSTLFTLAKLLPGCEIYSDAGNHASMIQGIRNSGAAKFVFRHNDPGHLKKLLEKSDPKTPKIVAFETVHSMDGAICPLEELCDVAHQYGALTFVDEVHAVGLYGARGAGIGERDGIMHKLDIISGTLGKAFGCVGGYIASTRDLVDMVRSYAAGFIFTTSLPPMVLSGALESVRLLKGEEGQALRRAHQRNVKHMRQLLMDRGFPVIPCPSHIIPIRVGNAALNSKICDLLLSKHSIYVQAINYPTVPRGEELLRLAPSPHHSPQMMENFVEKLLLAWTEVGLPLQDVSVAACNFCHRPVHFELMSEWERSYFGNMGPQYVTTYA

SEC = biological target: the molecule itself; test: SEC

- Km (ALAS/AONS): 1.5 ± 0.2 µM
Molecule: CC(C)(COP(=O)(O)OP(=O)(O)OC[C@H]1O[C@@H](n2cnc3c(N)ncnc32)[C@H](O)[C@@H]1OP(=O)(O)O)[C@@H](O)C(=O)NCCC(=O)NCCSC(=O)CCC(=O)O [SCoA, succinyl-CoA]

- Kd [1]: 1460 ± 10 nM
Molecule: NCC(=O)CCC(=O)O [ALA, 5-aminolevulinate]

B1: ALAS/AONS chimera (single-chain chimera of murine erythroid 5-aminolevulinate synthase and E. coli 8-amino-7-oxononanoate synthase) (enzyme, murine | E. coli)
chain: QIHLKATKAGGDSPSWAKSHCPFMLSELQDRKSKIVQRAAPEVQEDVKTFKTDLLSTMDSTTRSHSFPSFQEPEQTEGAVPHLIQNNMTGSQAFGYDQFFRDKIMEKKQDHTYRVFKTVNRWANAYPFAQHFSEASMASKDVSVWCSNDYLGISRHPRVLQAIEETLKNHGAGAGGTRNISGTSKFHVELEQELAELHQKDSALLFSSCFVANDSTLFTLAKLLPGCEIYSDAGNHASMIQGIRNSGAAKFVFRHNDPGHLKKLLEKSDPKTPKIVAFETVHSMDGAICPLEELCDVAHQYGALTFVDEVHAVGLYGARGAGIGERDGIMHKLDIISGTLGKAFGCVGGYIASTRDLVDMVRSYAAGFIFTTSLPPMVLSGALESVRLLKGEEGQALRRAHQRNVKHMRQLLMDRGFPVIPCPSHIIPIRVGNAALNSKICDLLLSKHSIYVQAINYPTVPRGEELLRLAPSPHHSPQMMENFVEKLLLAWTEVGLPLQDVSVAACNFCHRPVHFELMSEWERSYFGNMGPQYVTTYAELMSWQEKINAALDARRAADALRRRYPVAQGAGRWLVADDRQYLNFSSNDYLGLSHHPQIIRAWQQGAEQFGIGSGGSGHVSGYSVVHQALEEELAEWLGYSRALLFISGFAANQAVIAAMMAKEDRIAADRLSHASLLEAASLSPSQLRRFAHNDVTHLARLLASPCPGQQMVVTEGVFSMDGDSAPLAEIQQVTQQHNGWLMVDDAHGTGVIGEQGRGSCWLQKVKPELLVVTFGKGFGVSGAAVLCSSTVADYLLQFARHLIYSTSMPPAQAQALRASLAVIRSDEGDARREKLAALITRFRAGVQDLPFTLADSCSAIQPLIVGDNSRALQLAEKLRQQGCWVTAIRPPTVPAGTARLRLTLTAAHEMQDIDRLLEVLHGNG
- stoichiometry N (SEC): 2

From article PMC3136873 (Archives of biochemistry and biophysics, 2011)
